According to ChEMBL document CHEMBL6134784, “Furoxan-piplartine hybrids as effective NO donors and ROS inducers in PC3 cancer cells: design, synthesis, and biological evaluation” (RSC Med Chem, 2024):
Active and inactive are the calls of the source. No cut-off for these calls is given here.

Tests used:
MCF7 = assay: Cytotoxicity against human MCF7 cells assessed as reduction in cell viability measured after 48 hrs by CCK-8 assay; type: functional, cell-based; settings: MCF7, 48 h
How it was run: (§1)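 CCK-8 viability: cells grown in RPMI-1640 with 10% FBS, 1×10^4 per well, attached 24 h, then medium replaced with fresh medium containing a range of compound concentrations for 48 h at 37 °C, 5% CO2. CCK-8 added 3 h, absorbance 450 nm; vehicle control set as 100%. IC50 by nonlinear regression, mean ± SD, at least two experiments in triplicate.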

[1] = Cytotoxicity against human MCF-10A cells assessed as reduction in cell viability measured after 48 hrs by CCK-8 assay; type: toxicity, cell-based; how it was run: as §1
PC-3 [2] = assay: Cytotoxicity against human PC-3 cells assessed as reduction in cell viability measured after 48 hrs by CCK-8 assay; type: functional, cell-based; settings: PC-3, 48 h; how it was run: as §1
[3] = Cytotoxicity against human PNT2 cells assessed as reduction in cell viability measured after 48 hrs by CCK-8 assay; type: toxicity, cell-based; how it was run: as §1
OVCAR-3 = assay: Cytotoxicity against human OVCAR-3 cells assessed as reduction in cell viability measured after 48 hrs by CCK-8 assay; type: functional, cell-based; settings: OVCAR-3, 48 h; how it was run: as §1
[4] = Selectivity index, ratio of IC50 for cytotoxicity against human MCF-10A cells to IC50 for cytotoxicity against human MCF7 cells; type: toxicity, cell-based; settings: MCF-10A cells versus MCF7 cells, read-out: Ratio IC50
How it was run: (§2)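 CCK-8 was added for 3 h and A450 read, with vehicle set as 100% viability. IC50 was fitted by nonlinear regression from ≥2 experiments in triplicate. SI = normal-cell IC50 divided by the matched cancer-cell IC50.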

[5] = Selectivity index, ratio of IC50 for cytotoxicity against human PNT2 cells to IC50 for cytotoxicity against human PC-3 cells; type: toxicity, cell-based; settings: PNT2 cells versus PC-3 cells, read-out: Ratio IC50; how it was run: as §2
PC-3 [6] = assay: Induction of nitric oxide production in human PC-3 cells assessed as nitrite level at 100 uM measured after 12 to 48 hrs by Griess assay; type: functional; settings: time 12-48 hrs
How it was run: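 PC3 cells were seeded at 1×10^4 per well and grown 24 h, then moved to serum-free RPMI with 100 μM compound for 12, 24 or 48 h at 37 °C. Supernatant was mixed with 1% sulfanilamide in 2.5% H3PO4 (10 min, dark), then 0.1% NED (10 min, 37 °C), and A540 was read. Nitrite was calculated from a NaNO2 curve (0–100 μM). Controls were DMSO and SNP 100 μM. Data from ≥3 independent experiments in triplicate, mean ± SD.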

PC-3 [7] = assay: Cytotoxicity against human PC-3 cells assessed as reduction in cell viability at 0.05 uM measured after 24 hrs by SRB assay; type: functional, cell-based
How it was run: (§3)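 SRB assay: PC3 seeded 1×10^4 per well, after 24 h exposed 24 h at 37 °C, 5% CO2 with or without 1 mM N-acetyl-L-cysteine; vehicle 0.1% DMSO. Fixed with 15% TCA at 4 °C for 1 h, dried, stained 0.4% sulforhodamine B, dye solubilized in 10 mM Tris, absorbance 540 nm; ANOVA/Tukey.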

PC-3 [8] = assay: Cytotoxicity against human PC-3 cells assessed as reduction in cell viability at 0.05 uM measured after 24 hrs in presence of antioxidant N-acetyl-L-cysteine by SRB assay; type: functional, cell-based; how it was run: as §3
PC-3 [9] = assay: Cytotoxicity against human PC-3 cells assessed as reduction in cell viability at 0.24 uM measured after 24 hrs by SRB assay; type: functional, cell-based; how it was run: as §3
PC-3 [10] = assay: Cytotoxicity against human PC-3 cells assessed as reduction in cell viability at 0.24 uM measured after 24 hrs in presence of antioxidant N-acetyl-L-cysteine by SRB assay; type: functional, cell-based; how it was run: as §3

SMILES | IC50 (MCF7) [µM] | IC50 at 48 h [1] [µM] | IC50 (PC-3 [2]) [µM] | IC50 at 48 h [3] [µM] | IC50 (OVCAR-3) [µM] | selectivity ratio [4] | selectivity ratio [5] | Activity (PC-3 [6]) [µM] | Activity (PC-3 [7]) | Activity (PC-3 [8]) | Activity (PC-3 [9]) | Activity (PC-3 [10])
COc1cc(/C=C/C(=O)N2CCC=CC2=O)cc(OC)c1OCCCCCCOc1no[n+]([O-])c1S(=O)(=O)c1ccccc1 | 1.1 | 3.6 | 0.13 | 3.3 | 0.3 | 3.1 | 26.2 | 23.5 | – | – | – | –
O=S(=O)(c1ccccc1)c1c(OCCCCCCO)no[n+]1[O-] | 2 | 1.7 | 3.8 | 12.9 | 2.2 | 0.9 | 3.4 | 3.2 | – | – | – | –
O=S(=O)(c1ccccc1)c1c(OCCCCCCCCCCCCO)no[n+]1[O-] | 4.3 | 14.8 | 0.13 | 17.6 | 0.04 | 3.4 | 137 | 3.2 | Active | inactive | – | –
O=S(=O)(c1ccccc1)c1c(OCCCO)no[n+]1[O-] | 2.1 | 1.8 | 7.2 | 1.9 | 3.3 | 0.9 | 0.3 | 3.2 | – | – | Active | inactive
COc1cc(/C=C/C(=O)N2CCC=CC2=O)cc(OC)c1OC [PIPLARTINE] | 5.4 | 5.3 | 5.6 | 8.5 | 3.5 | 1 | 1.5 | – | – | – | – | –
